The values that follow come from ChEMBL document CHEMBL5705901, “Exploiting selective BCL-2 family inhibitors to dissect cell survival dependencies and define improved strategies for cancer therapy” (Sci Transl Med, 2015).

Series [1] has as its target Apoptosis regulator Bcl-2 (Homo sapiens, UniProt P10415). The series can be described thus: Binding affinity to Bcl-2 (unknown origin) assessed as dissociation constant incubated for 1 hrs by TR-FRET assay. (In TR-FRET formats the signal depends on donor and acceptor labels being close together.)
Another series deals with NCI-H196. The series can be described thus: Synergistic antiproliferative activity against 5 times passaged human NCI-H1963 cells xenografted in mouse assessed as reduction in tumor volume at 25 mg/kg, po co-administered with venetoclax twice a day for 14 days. Conditions: time 14.0 day. It is filed as functional, organism-based. (In general: In xenograft studies the graft and the host belong to different species.)

Series [2] deals with NCI-H1650. The series can be described thus: Antitumor activity against human NCI-H1650 cells xenografted in SCID-bg mouse assessed as maximum tumor growth inhibition at 25 mg/kg, po administered daily for 14 days relative to control. Type of series: functional. The following applies: NCI-H1650, 336 h, time 14 day, read-out: TGI. In short, it runs like this:
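NCI-H1650 NSCLC xenografts, ten mice per group. Arms: vehicle; docetaxel iv once at 7.5 mg/kg; oral agent daily for 14 days at 25 mg/kg; and the two combined. TGImax = 100(1 − Tv/Cv) from mean volumes. TGD = 100(T/C − 1) from median times to reach 1 cm3.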

Series [3] is described as follows: Toxicity in po dosed SCID mouse assessed as tolerance. Type of series: organism-based. Conditions: in vivo.
Series [4] is described as follows: Toxicity in po dosed SCID-bg mouse assessed as tolerance in presence of docetaxel. The following applies: in vivo. Type of series: organism-based.
Series [5] can be described thus: Toxicity in po dosed SCID-bg mouse assessed as body weight loss in presence of docetaxel relative to control. Type of series: organism-based. Conditions: in vivo.
Series [6] is described as follows: Toxicity in po dosed SCID-bg mouse assessed as body weight loss relative to control. The following applies: in vivo. It is filed as organism-based.
The next series relates to A549. Nature of the series: Synergistic antitumor activity against 3 times passaged human A549 cells xenografted in po dosed SCID mouse assessed as maximum tumor growth inhibition in presence of docetaxel relative to control. Type of series: functional. Summed up: (§1)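 Xenografts dosed with oral inhibitor plus intravenous docetaxel. TGImax = 100(1 − Tv/Cv), from mean treated and control tumor volumes; TGD = 100(T/C − 1), from median times to reach 1 cm3. Group size 5 mice (NCI-H747, A549-FP3, EBC-1, OVCAR-5), 8 (NCI-H358), 10 (NCI-H1650).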

A further series deals with EBC-1. The series can be described thus: Synergistic antitumor activity against human EBC-1 cells xenografted in po dosed SCID-bg mouse assessed as tumor growth delay in presence of docetaxel relative to control. It is filed as functional. Summed up:
as §1

In another series the test system is OVCAR-5. The series can be described thus: Antitumor activity against human OVCAR-5 xenografted in po dosed SCID mouse assessed as tumor growth delay relative to control. It is filed as functional. In short, it runs like this:
(§2)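 Tumor volume-based endpoints. TGD = 100(T/C − 1), where T and C are the median times for the treated and control groups to reach 1 cm3. Groups were five mice for NCI-H747 and OVCAR-5 and eight for NCI-H358. Docetaxel was given intravenously and the test agent orally.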

Series [7] relates to NCI-H358. Nature of the series: Antitumor activity against human NCI-H358 cells xenografted in po dosed SCID mouse assessed as tumor growth delay relative to control. Type of series: functional. Summed up:
as §2

Series [8] relates to NCI-H358. Nature of the series: Synergistic antitumor activity against human NCI-H358 cells xenografted in po dosed SCID mouse assessed as maximum tumor growth inhibition in presence of docetaxel relative to control. Type of series: functional. Summed up: as §1
The nature of series [9]: Toxicity in po dosed SCID mouse assessed as tolerance in presence of docetaxel. Type of series: organism-based. Conditions: in vivo.
Series [10] in a line: Toxicity in Sprague-Dawley rat assessed as inhibition of granulopoiesis by measuring reduction in neutrophil count at 7 mg/kg, po administered daily for 5 days measured on day 6 by microscopic analysis relative to control. Type of series: organism-based. The following applies: in vivo, 144 h, time 6 day. Summed up: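 Male Sprague-Dawley rats, n = 10 per group: docetaxel 5 mg/kg i.v. once, or oral inhibitor daily for 5 days (30, 50 or 7 mg/kg depending on agent), alone or combined with docetaxel, against vehicles. Total neutrophil and platelet counts in blood collected on day 6; Tukey-Kramer test versus vehicle.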

The subject of another series is HCC1806. The series can be described thus: Synergistic antiproliferative activity against human HCC1806 cells assessed as reduction in cell viability by measuring bliss sum score incubated for 72 hrs in presence of docetaxel by CellTiter-Glo cell vaibility assay. Type of series: functional. (Cellular ATP, detected with luciferase, serves as a proxy for viable cell number.)

For series [11], the system named is MDA-MB-361. Nature of the series: Synergistic antiproliferative activity against human MDA-MB-361 cells assessed as reduction in cell viability by measuring bliss sum score incubated for 72 hrs in presence of docetaxel by CellTiter-Glo cell vaibility assay. Type of series: functional.
Another series relates to HCC1937. Nature of the series: Synergistic antiproliferative activity against human HCC1937 cells assessed as reduction in cell viability by measuring bliss sum score incubated for 72 hrs in presence of docetaxel by CellTiter-Glo cell vaibility assay. Type of series: functional.
The test system of another series is T47D. Nature of the series: Synergistic antiproliferative activity against human T47D cells assessed as reduction in cell viability by measuring bliss sum score incubated for 72 hrs in presence of docetaxel by CellTiter-Glo cell vaibility assay. Type of series: functional.
The next series relates to BT-20. The series can be described thus: Synergistic antiproliferative activity against human BT-20 cells assessed as reduction in cell viability by measuring bliss sum score incubated for 72 hrs in presence of docetaxel by CellTiter-Glo cell vaibility assay. Type of series: functional.
Another series concerns SW1573. The series can be described thus: Synergistic antiproliferative activity against human SW1573 cells assessed as reduction in cell viability by measuring bliss sum score incubated for 72 hrs in presence of docetaxel by CellTiter-Glo cell vaibility assay. Type of series: functional.
Series [12] has as its system NCI-H1650. The series can be described thus: Synergistic antiproliferative activity against human NCI-H1650 cells assessed as reduction in cell viability by measuring bliss sum score incubated for 72 hrs in presence of docetaxel by CellTiter-Glo cell vaibility assay. It is filed as functional.
The subject of another series is NCI-H23. Nature of the series: Synergistic antiproliferative activity against human NCI-H23 cells assessed as reduction in cell viability by measuring bliss sum score incubated for 72 hrs in presence of docetaxel by CellTiter-Glo cell vaibility assay. It is filed as functional.
The test system of another series is NCI-H522. The series can be described thus: Synergistic antiproliferative activity against human NCI-H522 cells assessed as reduction in cell viability by measuring bliss sum score incubated for 72 hrs in presence of docetaxel by CellTiter-Glo cell vaibility assay. Type of series: functional.
For the next series, the system named is NCI-H1703. Nature of the series: Synergistic antiproliferative activity against human NCI-H1703 cells assessed as reduction in cell viability by measuring bliss sum score incubated for 72 hrs in presence of docetaxel by CellTiter-Glo cell vaibility assay. Type of series: functional.
The subject of another series is ZR-75-1. Nature of the series: Induction of apoptosis in human ZR-75-1 cells assessed as increase in caspase cleavage incubated for 48 hrs in presence of docetaxel by immunoblot analysis. It is filed as functional, cell-based.
The test system of series [13] is MDA-MB-468. The series can be described thus: Induction of apoptosis in human MDA-MB-468 cells assessed as increase in caspase cleavage incubated for 48 hrs in presence of docetaxel by immunoblot analysis. It is filed as functional, cell-based.
Series [14] relates to MDA-MB-468. The series can be described thus: Induction of apoptosis in human MDA-MB-468 cells assessed as poly(ADP-ribose) polymerase cleavage incubated for 48 hrs in presence of docetaxel by immunoblot analysis. Type of series: functional, cell-based.
For series [15], the system named is MDA-MB-361. The series can be described thus: Induction of apoptosis in human MDA-MB-361 cells assessed as accumulation of cells with sub-G0-G1 DNA content at 1 uM incubated for 48 hrs in presence of docetaxel by flow cytometric analysis. It is filed as functional, cell-based.
Another series concerns UAC812. Nature of the series: Induction of apoptosis in UAC812 (unknown origin) cells assessed as accumulation of cells with sub-G0-G1 DNA content at 1 uM incubated for 48 hrs in presence of docetaxel by flow cytometric analysis. Type of series: functional, cell-based.
A further series has as its system HCC1954. Nature of the series: Induction of apoptosis in human HCC1954 cells assessed as accumulation of cells with sub-G0-G1 DNA content at 1 uM incubated for 48 hrs in presence of docetaxel by flow cytometric analysis. It is filed as functional, cell-based.

The structures appear in SMILES notation. The source made the active and inactive calls. The calls are words filed in the database; no cut-off is given here. Bounds are passed on as bounds.

Sequence of Apoptosis regulator Bcl-2 (P10415 whole entry): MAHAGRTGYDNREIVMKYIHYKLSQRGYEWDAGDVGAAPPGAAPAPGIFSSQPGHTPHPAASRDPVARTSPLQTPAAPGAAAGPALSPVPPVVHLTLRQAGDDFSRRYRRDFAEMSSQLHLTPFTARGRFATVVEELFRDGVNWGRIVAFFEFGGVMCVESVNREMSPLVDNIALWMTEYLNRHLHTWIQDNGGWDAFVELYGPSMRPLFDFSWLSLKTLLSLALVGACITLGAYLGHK

What is called Ki is a dissociation constant, usually derived from enzyme kinetics or from competition with a known ligand. The TGI is how far tumour growth fell short of that in controls. Consider `Cc1c(-c2ccc(N3CCc4cccc(C(=O)Nc5nc6ccccc6s5)c4C3)nc2C(=O)O)cnn1CC12CC3CC(CC(C3)C1)C2`, for which, in series [1], the Ki came to 6 nM. Further, the outcome with NCI-H196 was Active. The inhibition in vivo at 25 mg/kg with NCI-H1650 [2] is 48%. In addition, the Activity result in [3] is “Non-Toxic”; in series [4] it was “Non-Toxic”; in [5], less than 9%; in series [6] it was less than 9%; in the series with EBC-1, 94%; with OVCAR-5 it was 54%. The Activity in the series on NCI-H358 [7] is listed as 80%; in series [9], “Non-Toxic”; in series [10], “Non-Toxic”. In addition, the TGI with A549 is reported as 74%; in the series on NCI-H358 [8] it was 91%.

On to `CN(C)CC#Cc1ccc(OCCCc2sc(N3CCc4cccc(C(=O)Nc5nc6ccccc6s5)c4C3)nc2C(=O)O)c(F)c1` [A-1155463], for which the Activity_index with HCC1806 turned out to be 224; in the series with MDA-MB-361 [11], 110; with HCC1937, 332; with T47D it was 250; in the series on BT-20, 260; in the series on SW1573, 461. Also, the Activity_index with NCI-H1650 [12] is 312; in the series on NCI-H23, 97; in the series on NCI-H522, 242; with NCI-H1703, 29.

Take `CC1(C)CCC(c2ccc(Cl)cc2)=C(CN2CCN(c3ccc(C(=O)NS(=O)(=O)c4ccc(N[C@H](CCN5CCOCC5)CSc5ccccc5)c(S(=O)(=O)C(F)(F)F)c4)cc3)CC2)C1` [NAVITOCLAX]: the result in the series on ZR-75-1, with MDA-MB-468 [13], with MDA-MB-468 [14], in the series on MDA-MB-361 [15], with UAC812 and in the series with HCC1954 was Active.
